Experimental data reported in BindingDB's records for doi:10.1016/j.ejmech.2011.01.042 (Ludwig-Maximilians-University Munich, 2011).
Where a name gives a salt, the structure may show the parent alone.

Assays:
[1] = molecular target: T1, Sodium- and chloride-dependent GABA transporter 2 (Mus musculus, UniProt P31649); test: Inhibition of mouse GAT2-mediated [3H]GABA uptake expressed in human HEK cells
T1 sequence (P31649 whole entry): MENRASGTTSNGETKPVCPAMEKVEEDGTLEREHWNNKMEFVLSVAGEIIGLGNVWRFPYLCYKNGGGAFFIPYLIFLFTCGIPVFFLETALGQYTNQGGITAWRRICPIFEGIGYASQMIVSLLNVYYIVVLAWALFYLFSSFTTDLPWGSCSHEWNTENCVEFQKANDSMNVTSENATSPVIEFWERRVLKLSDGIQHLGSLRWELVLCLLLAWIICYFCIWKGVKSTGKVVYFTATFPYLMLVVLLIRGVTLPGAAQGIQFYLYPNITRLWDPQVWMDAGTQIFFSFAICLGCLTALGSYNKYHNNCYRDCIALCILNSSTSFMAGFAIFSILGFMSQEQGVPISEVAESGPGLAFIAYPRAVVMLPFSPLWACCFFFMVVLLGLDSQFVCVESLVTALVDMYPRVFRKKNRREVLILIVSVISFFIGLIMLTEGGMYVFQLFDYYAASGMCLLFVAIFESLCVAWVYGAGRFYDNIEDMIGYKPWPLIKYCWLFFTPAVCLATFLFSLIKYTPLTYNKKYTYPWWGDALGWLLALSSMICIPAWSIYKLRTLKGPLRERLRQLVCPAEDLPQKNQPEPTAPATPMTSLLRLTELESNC
In short: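 The value is pIC50, given as mean ± SEM of three independent experiments, each run in triplicate. Where only two experiments were run, uptake is reported rather than pIC50.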

[2] = molecular target: T2, Sodium- and chloride-dependent GABA transporter 3 (Mus musculus, UniProt P31650); test: Inhibition of mouse GAT3-mediated [3H]GABA uptake expressed in human HEK cells assessed as specific binding remaining at 1 mM
T2 sequence (P31650 whole entry): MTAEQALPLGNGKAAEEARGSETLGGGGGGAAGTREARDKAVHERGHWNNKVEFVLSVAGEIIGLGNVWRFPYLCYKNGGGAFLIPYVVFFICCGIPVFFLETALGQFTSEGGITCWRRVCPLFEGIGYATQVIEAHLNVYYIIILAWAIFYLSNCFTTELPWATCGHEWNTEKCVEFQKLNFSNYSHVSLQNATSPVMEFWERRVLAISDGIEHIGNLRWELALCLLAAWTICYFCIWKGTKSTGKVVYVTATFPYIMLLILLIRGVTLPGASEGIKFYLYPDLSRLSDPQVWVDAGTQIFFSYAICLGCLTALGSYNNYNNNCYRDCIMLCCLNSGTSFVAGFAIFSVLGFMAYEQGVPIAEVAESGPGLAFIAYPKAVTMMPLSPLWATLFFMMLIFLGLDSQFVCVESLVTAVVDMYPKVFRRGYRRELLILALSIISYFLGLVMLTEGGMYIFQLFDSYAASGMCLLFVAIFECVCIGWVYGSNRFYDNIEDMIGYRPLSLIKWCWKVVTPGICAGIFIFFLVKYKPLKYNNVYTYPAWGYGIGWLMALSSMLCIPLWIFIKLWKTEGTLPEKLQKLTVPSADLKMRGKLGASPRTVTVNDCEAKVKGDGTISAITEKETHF

Row | SMILES | IC50 [1] [µM] | IC50 [2] [µM]
1 | COc1ccc(C2(O)CCN(CCCn3c4ccccc4c4ccccc43)CC2)cc1 [1-(3-(9H-carbazol-9-yl)propyl)-4-(4-methoxyphenyl)piperidin-4-ol] | 1.4 | –
2 | Cc1ccsc1C(=CCCN(C)C1CCCc2o[nH]c(=O)c21)c1sccc1C (stereo not drawn) [4-((4,4-bis(3-methylthiophen-2-yl)but-3-enyl)(methyl)amino)-4,5,6,7-tetrahydrobenzo[d]isoxazol-3-ol] | 22 | –
3 | O=C(O)CCCCCCn1ccnc1 [7-Imidazol-1-yl-heptanoic acid; hydrochloride] | – | 776
